# Results from ChEMBL document CHEMBL1255409, “In vitro activity of ceftaroline against 623 diverse strains of anaerobic bacteria” (2010).
# Key:
# Type in all cases: functional
# Bacteroides fragilis = assay: Antimicrobial activity against Bacteroides fragilis under anaerobic conditions after 44 hrs by CLSI-M11-47 protocol based agar dilution method
# Method in brief: (§1)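 Reference agar dilution per CLSI M11-A7 with plates made on test day. Clinical isolates were stored at −70°C in 20% skim milk, subcultured twice, and 48-h cell paste was suspended in brucella broth to 0.5 McFarland. About 10^5 CFU/spot was applied with a Steers replicator. Plates were incubated 44 h at 37°C anaerobically. MIC was the lowest concentration giving complete inhibition or marked growth reduction versus the drug-free control.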
# [1] = system: Parabacteroides distasonis; assay: Antimicrobial activity against Bacteroides distasonis under anaerobic conditions after 44 hrs by CLSI-M11-47 protocol based agar dilution method; method in brief: as §1
# Prevotella intermedia = assay: Antimicrobial activity against Prevotella intermedia under anaerobic conditions after 44 hrs by CLSI-M11-47 protocol based agar dilution method
# Method in brief: (§2)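 Clinical isolates were stored at −70°C in 20% skim milk and identified phenotypically or by partial 16S rRNA sequencing. Each strain was subcultured twice from frozen stock. Cell paste from 48-h cultures was suspended in brucella broth to a 0.5 McFarland standard. About 10^5 CFU per spot were applied by Steers replicator to agar dilution plates prepared on the day of testing. Plates were incubated 44 h at 37°C in an anaerobic chamber. MIC was taken as the lowest concentration giving complete inhibition or marked reduction of growth versus the drug-free control.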
# Prevotella corporis = assay: Antimicrobial activity against Prevotella corporis under anaerobic conditions after 44 hrs by CLSI-M11-47 protocol based agar dilution method; method in brief: as §2
# Prevotella denticola = assay: Antimicrobial activity against Prevotella denticola under anaerobic conditions after 44 hrs by CLSI-M11-47 protocol based agar dilution method; method in brief: as §2
# Hoylesella loescheii = assay: Antimicrobial activity against Prevotella loescheii under anaerobic conditions after 44 hrs by CLSI-M11-47 protocol based agar dilution method; method in brief: as §2
# Prevotella tannerae = assay: Antimicrobial activity against Prevotella tannerae under anaerobic conditions after 44 hrs by CLSI-M11-47 protocol based agar dilution method; settings: Alloprevotella tannerae; method in brief: as §2
# Fusobacterium nucleatum = assay: Antimicrobial activity against Fusobacterium nucleatum under anaerobic conditions after 44 hrs by CLSI-M11-47 protocol based agar dilution method; method in brief: as §2
# [2] = system: Fusobacterium necrophorum; assay: Antimicrobial activity against Fusobacterium necrophorum under anaerobic conditions after 44 hrs by CLSI-M11-47 protocol based agar dilution method; method in brief: as §1
# Finegoldia magna = assay: Antimicrobial activity against Finegoldia magna under anaerobic conditions after 44 hrs by CLSI-M11-47 protocol based agar dilution method; method in brief: as §1
# Parvimonas micra = assay: Antimicrobial activity against Parvimonas micra under anaerobic conditions after 44 hrs by CLSI-M11-47 protocol based agar dilution method; method in brief: as §2
# Anaerococcus vaginalis = assay: Antimicrobial activity against Anaerococcus vaginalis under anaerobic conditions after 44 hrs by CLSI-M11-47 protocol based agar dilution method; method in brief: as §1
# Anaerococcus = assay: Antimicrobial activity against Anaerococcus sp. under anaerobic conditions after 44 hrs by CLSI-M11-47 protocol based agar dilution method; method in brief: as §1
# Gemella morbillorum = assay: Antimicrobial activity against Gemella morbillorum under anaerobic conditions after 44 hrs by CLSI-M11-47 protocol based agar dilution method; method in brief: as §2
# Gemella sanguinis = assay: Antimicrobial activity against Gemella sanguinis under anaerobic conditions after 44 hrs by CLSI-M11-47 protocol based agar dilution method; method in brief: as §2
# Schaalia meyeri = assay: Antimicrobial activity against Actinomyces meyeri under anaerobic conditions after 44 hrs by CLSI-M11-47 protocol based agar dilution method; method in brief: as §1
# Schaalia odontolytica = assay: Antimicrobial activity against Actinomyces odontolyticus under anaerobic conditions after 44 hrs by CLSI-M11-47 protocol based agar dilution method; method in brief: as §1
# Actinomyces turicensis = assay: Antimicrobial activity against Actinomyces turicensis under anaerobic conditions after 44 hrs by CLSI-M11-47 protocol based agar dilution method; settings: Schaalia turicensis; method in brief: as §1
# Atopobium parvulum = assay: Antimicrobial activity against Atopobium parvulum under anaerobic conditions after 44 hrs by CLSI-M11-47 protocol based agar dilution method; settings: Lancefieldella parvula; method in brief: as §1
# Eubacterium saburreum = assay: Antimicrobial activity against Eubacterium saburreum under anaerobic conditions after 44 hrs by CLSI-M11-47 protocol based agar dilution method; settings: Lachnoanaerobaculum saburreum; method in brief: as §1
# Mogibacterium timidum = assay: Antimicrobial activity against Mogibacterium timidum under anaerobic conditions after 44 hrs by CLSI-M11-47 protocol based agar dilution method; method in brief: as §2
# Slackia exigua = assay: Antimicrobial activity against Slackia exigua under anaerobic conditions after 44 hrs by CLSI-M11-47 protocol based agar dilution method; method in brief: as §2
# Thomasclavelia ramosa = assay: Antimicrobial activity against Clostridium ramosum under anaerobic conditions after 44 hrs by CLSI-M11-47 protocol based agar dilution method; method in brief: as §1
# [Clostridium] innocuum = Antimicrobial activity against Clostridium […] under anaerobic conditions after 44 hrs by CLSI-M11-47 protocol based agar dilution method; method in brief: as §1
# Clostridium aldenense = assay: Antimicrobial activity against Clostridium aldenense under anaerobic conditions after 44 hrs by CLSI-M11-47 protocol based agar dilution method; settings: Enterocloster aldenensis; method in brief: as §1
# Clostridium bolteae = assay: Antimicrobial activity against Clostridium bolteae under anaerobic conditions after 44 hrs by CLSI-M11-47 protocol based agar dilution method; settings: Enterocloster bolteae; method in brief: as §1
# Clostridium citroniae = assay: Antimicrobial activity against Clostridium citroniae under anaerobic conditions after 44 hrs by CLSI-M11-47 protocol based agar dilution method; settings: Enterocloster citroniae; method in brief: as §1
# Clostridium baratii = assay: Antimicrobial activity against Clostridium baratii under anaerobic conditions after 44 hrs by CLSI-M11-47 protocol based agar dilution method
# [3] = system: Paraclostridium bifermentans; assay: Antimicrobial activity against Clostridium bifermentans under anaerobic conditions after 44 hrs by CLSI-M11-47 protocol based agar dilution method; method in brief: as §1
# Clostridium cadaveris = assay: Antimicrobial activity against Clostridium cadaveris under anaerobic conditions after 44 hrs by CLSI-M11-47 protocol based agar dilution method; method in brief: as §1
# [4] = system: Clostridium paraputrificum; assay: Antimicrobial activity against Clostridium paraputrificum under anaerobic conditions after 44 hrs by CLSI-M11-47 protocol based agar dilution method; method in brief: as §1
# Clostridium symbiosum = assay: Antimicrobial activity against Clostridium symbiosum under anaerobic conditions after 44 hrs by CLSI-M11-47 protocol based agar dilution method; method in brief: as §1
structure (smiles),measurement,setting,value
CCC[C@@H]1C[C@@H](C(=O)N[C@@H]([C@H]2O[C@H](SC)[C@H](O)[C@@H](O)[C@H]2O)[C@H](C)Cl)N(C)C1 [CLINDAMYCIN],MIC50,Bacteroides fragilis,1 µg/mL
same,MIC90,Bacteroides fragilis,128 µg/mL
same,MIC50,[1],4 µg/mL
same,MIC90,[1],> 128 µg/mL
same,MIC50,Prevotella intermedia,≤ 0.03 µg/mL
same,MIC90,Prevotella intermedia,16 µg/mL
same,MIC50,Prevotella corporis,≤ 0.03 µg/mL
same,MIC90,Prevotella corporis,128 µg/mL
same,MIC50,Prevotella denticola,≤ 0.03 µg/mL
same,MIC90,Prevotella denticola,128 µg/mL
same,MIC50,Hoylesella loescheii,≤ 0.03 µg/mL
same,MIC90,Hoylesella loescheii,128 µg/mL
same,MIC50,Prevotella tannerae,≤ 0.03 µg/mL
same,MIC90,Prevotella tannerae,128 µg/mL
same,MIC50,Fusobacterium nucleatum,0.06 µg/mL
same,MIC90,Fusobacterium nucleatum,0.06 µg/mL
same,MIC50,[2],≤ 0.03 µg/mL
same,MIC90,[2],0.06 µg/mL
same,MIC50,Finegoldia magna,2 µg/mL
same,MIC90,Finegoldia magna,> 128 µg/mL
same,MIC50,Parvimonas micra,0.25 µg/mL
same,MIC90,Parvimonas micra,16 µg/mL
same,MIC50,Anaerococcus vaginalis,0.125 µg/mL
same,MIC90,Anaerococcus vaginalis,64 µg/mL
same,MIC50,Anaerococcus,0.125 µg/mL
same,MIC90,Anaerococcus,64 µg/mL
same,MIC50,Gemella morbillorum,0.125 µg/mL
same,MIC90,Gemella morbillorum,64 µg/mL
same,MIC50,Gemella sanguinis,0.125 µg/mL
same,MIC90,Gemella sanguinis,64 µg/mL
same,MIC50,Schaalia meyeri,0.06 µg/mL
same,MIC90,Schaalia meyeri,128 µg/mL
same,MIC50,Schaalia odontolytica,0.06 µg/mL
same,MIC90,Schaalia odontolytica,128 µg/mL
same,MIC50,Actinomyces turicensis,0.06 µg/mL
same,MIC90,Actinomyces turicensis,128 µg/mL
same,MIC50,Atopobium parvulum,0.06 µg/mL
same,MIC90,Atopobium parvulum,2 µg/mL
same,MIC50,Eubacterium saburreum,0.06 µg/mL
same,MIC90,Eubacterium saburreum,2 µg/mL
same,MIC50,Mogibacterium timidum,0.06 µg/mL
same,MIC90,Mogibacterium timidum,2 µg/mL
same,MIC50,Slackia exigua,0.06 µg/mL
same,MIC90,Slackia exigua,2 µg/mL
same,MIC50,Thomasclavelia ramosa,4 µg/mL
same,MIC90,Thomasclavelia ramosa,8 µg/mL
same,MIC50,[Clostridium] innocuum,0.5 µg/mL
same,MIC90,[Clostridium] innocuum,> 128 µg/mL
same,MIC50,Clostridium aldenense,0.5 µg/mL
same,MIC90,Clostridium aldenense,2 µg/mL
same,MIC50,Clostridium bolteae,0.5 µg/mL
same,MIC90,Clostridium bolteae,2 µg/mL
same,MIC50,Clostridium citroniae,0.5 µg/mL
same,MIC90,Clostridium citroniae,2 µg/mL
same,MIC50,Clostridium baratii,2 µg/mL
same,MIC90,Clostridium baratii,128 µg/mL
same,MIC50,[3],2 µg/mL
same,MIC90,[3],128 µg/mL
same,MIC50,Clostridium cadaveris,2 µg/mL
same,MIC90,Clostridium cadaveris,128 µg/mL
same,MIC50,[4],2 µg/mL
same,MIC90,[4],128 µg/mL
same,MIC50,Clostridium symbiosum,2 µg/mL
same,MIC90,Clostridium symbiosum,128 µg/mL
